Values after ≈ are worked out from the molar mass of the structure shown.
Legend:
[1] = WHO-TDR: Cytotoxicity; assay type: toxicity, cell-based; settings: human, MRC5 cells
Plasmodium falciparum K1 = assay: WHO-TDR: Malaria; assay type: functional, organism-based, Homo sapiens; settings: Erythrocyte
How it was run: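 Whole-organism screen of a 10,000-compound diverse library from Life Chemicals, filtered for drug-likeness and reactive groups, against intra-erythrocytic Plasmodium falciparum K1 strain in human red blood cells. The assay followed previously published standard procedures, with a reference drug as positive control. Antiplasmodial potency is reported as IC50.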

Trypanosoma cruzi = assay: WHO-TDR: Chagas disease; assay type: functional, organism-based, Homo sapiens; settings: MRC5
How it was run: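 A diverse library of 10,000 compounds from Life Chemicals, filtered for drug-likeness and reactive groups, was screened against intracellular amastigotes of Trypanosoma cruzi Tulahuen CL2 beta-galactosidase strain. The parasites were grown in MRC-5SV2 human lung fibroblast host cells, and a reference drug served as positive control under previously published standard procedures. Antiparasitic potency is given as IC50.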

[2] = system: Trypanosoma brucei brucei; assay: WHO-TDR: Human African Trypanosomiasis (HAT); assay type: functional, organism-based; settings: Squib-427
How it was run: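 Whole-organism screen of a 10,000-compound diverse library from Life Chemicals, filtered for drug-likeness and reactive groups, against bloodstream forms of Trypanosoma brucei Squib 427 strain. The assay followed previously published standard procedures, with reference drugs as positive controls. Antiparasitic potency is reported as IC50.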

Leishmania infantum = assay: WHO-TDR: Leishmaniasis; assay type: functional, organism-based, Mus musculus; settings: Macrophage
How it was run: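 Whole-organism screen of a 10,000-compound diverse library from Life Chemicals, filtered for drug-likeness and reactive groups, against intracellular amastigotes of Leishmania infantum MHOM/MA(BE)/67 in murine peritoneal macrophage host cells. The assay followed previously published standard procedures, with a reference drug as positive control. Antiparasitic potency is reported as IC50.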

Schistosoma mansoni = assay: WHO-TDR: Schistosomiasis; assay type: functional; set-up: concentration or dose not given beside the values
How it was run: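 Values are reported as percent inhibition and IC50. They come from a whole-organism screen of a 10,000-compound diverse Life Chemicals library against larval and/or adult worms of Schistosoma mansoni, Puerto Rican strain. The library had been filtered for drug-likeness and reactive groups.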

Onchocerca ochengi = assay: WHO-TDR: Onchocerciasis; assay type: functional; set-up: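 at 12.5 µM on microfilariae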
How it was run: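 Values are reported as percent inhibition and as IC50. They come from a whole-organism screen of a 10,000-compound diverse Life Chemicals library against microfilariae of Onchocerca ochengi or Onchocerca lienalis. The screen followed previously published standard procedures, with reference drugs as positive controls.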

Brugia malayi = assay: WHO-TDR: Lymphatic Filariasis; assay type: functional; set-up: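 tested at 10 µM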
How it was run: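 Values are percent inhibition and IC50 from a whole-organism screen against Brugia malayi microfilariae. The compounds, 10,000 in all, came from a diverse Life Chemicals library filtered for drug-likeness and reactive groups.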

| SMILES | IC50 [1] [µg/mL] | IC50 (Plasmodium falciparum K1) [µg/mL] | IC50 (Trypanosoma cruzi) [µg/mL] | IC50 [2] [µg/mL] | IC50 (Leishmania infantum) [µg/mL] | % Inhibition (Schistosoma mansoni) [%] | % Inhibition (Onchocerca ochengi) [%] | % Inhibition (Brugia malayi) [%] |
| --- | --- | --- | --- | --- | --- | --- | --- | --- |
| O=C(c1ccc(Br)o1)C1C(=O)N(c2ccccc2)N=C1c1ccccc1 (stereo unspecified) | > 12.3 | > 12.3 | 5.34 (≈ 13.1 µM) | 4.44 (≈ 10.8 µM) | > 12.3 | 0 | 100 | 0 |
| O=C(NCCNc1ccc(Nc2ccccn2)nn1)c1cccc(C(F)(F)F)c1 | 10.1 (≈ 25 µM) | 5.09 (≈ 12.6 µM) | > 12.1 | 6.4 (≈ 15.9 µM) | > 12.1 | 0 | 100 | 50 |
| CN(C)C(CNS(=O)(=O)c1ccc2c(c1)CCCC2)c1ccc(F)cc1 (stereo unspecified) | > 11.3 | > 11.3 | 4.67 (≈ 12.4 µM) | 2.99 (≈ 7.95 µM) | > 11.3 | 0 | 100 | 0 |
| O=C(NCCNc1ccc(Nc2ccccn2)nn1)c1ccc(F)cc1 | > 10.6 | 4.32 (≈ 12.3 µM) | > 10.6 | > 10.6 | > 10.6 | 0 | 100 | 0 |
| O=C(Nc1ccc2c(c1)N(C(=O)c1cccs1)CC2)c1cc2ccccc2oc1=O | > 12.5 | > 12.5 | > 12.5 | > 12.5 | 0.404 (≈ 0.97 µM) | 16.7 | 0 | 0 |
| O=S(=O)(CCCOc1ccc2c(c1)OCO2)NC1CCN(Cc2ccccc2)CC1 | > 13 | > 13 | 13 (≈ 30 µM) | 8.57 (≈ 19.8 µM) | > 13 | 16.7 | 100 | 0 |
| Cc1ccc(S(=O)(=O)NCCNc2ccc(Nc3cccc(C)n3)nn2)c(C)c1 | > 12.4 | > 12.4 | 3.96 (≈ 9.61 µM) | 4.01 (≈ 9.71 µM) | 8.43 (≈ 20.4 µM) | 0 | 100 | 0 |
| CS(=O)(=O)c1ccc2nc(N(Cc3cccnc3)C(=O)c3ccc4ccccc4c3)sc2c1 | > 14.2 | > 14.2 | 0.225 (≈ 0.475 µM) | > 14.2 | 4.6 (≈ 9.71 µM) | 0 | 0 | 0 |
| CCCCC1CCC(C(=O)NCCn2nc(-c3ccncc3)ccc2=O)CC1 (stereo unspecified) | 11 (≈ 28.7 µM) | > 11.5 | 6.12 (≈ 16 µM) | > 11.5 | 0.371 (≈ 0.97 µM) | 0 | 0 | 0 |
| Cc1ccnc(Nc2ccc(N3CCN(C(=O)c4ccc(F)cc4)CC3)nn2)c1 | > 11.8 | > 11.8 | > 11.8 | > 11.8 | 0.381 (≈ 0.971 µM) | 0 | 0 | 0 |
| O=C(c1ccc(C(F)(F)F)cc1)N1CCN(c2ccc(Nc3cccnc3)nn2)CC1 | 7.94 (≈ 18.5 µM) | > 12.9 | 3.43 (≈ 8.02 µM) | > 12.9 | > 12.9 | 0 | 100 | 25 |
| O=C(C1CC1)N1CCN(c2ccc(-c3ccccn3)nn2)CC1 | 2.38 (≈ 7.7 µM) | 1.05 (≈ 3.39 µM) | 2.1 (≈ 6.77 µM) | 2.94 (≈ 9.49 µM) | > 9.28 | 25 | 100 | 33.33 |
| CC(C)(C)n1ncc2c(=O)n(CCC(=O)NCc3ccccc3Cl)cnc21 | > 11.6 | > 11.6 | > 11.6 | > 11.6 | > 11.6 | 100 | 0 | 20 |
| Cc1ccc(S(=O)(=O)NCC(c2cccc3ccccc23)N2CCOCC2)cc1C (stereo unspecified) | > 12.7 | 8.79 (≈ 20.7 µM) | 4.18 (≈ 9.85 µM) | 4.12 (≈ 9.71 µM) | > 12.7 | 0 | 100 | 25 |
| Cc1ccc(S(=O)(=O)N2CCC(C(=O)Nc3c(C(N)=O)oc4ccccc34)CC2)cc1 | > 13.2 | > 13.2 | > 13.2 | > 13.2 | > 13.2 | 0 | 100 | 0 |
| CC1(C)Cc2cccc(OCCCS(=O)(=O)NCc3cccs3)c2O1 | > 11.4 | > 11.4 | > 11.4 | > 11.4 | > 11.4 | 0 | 100 | 20 |
| O=C(CC1CCCC1)N1CCN(c2ccc(-c3ccccn3)nn2)CC1 | 5.57 (≈ 15.9 µM) | 0.731 (≈ 2.08 µM) | 0.466 (≈ 1.33 µM) | 0.409 (≈ 1.16 µM) | 0.341 (≈ 0.97 µM) | 33.3 | 0 | 33.33 |
| O=C(NCCNc1ccc(Nc2ccccn2)nn1)c1ccc(C(F)(F)F)cc1 | 7.71 (≈ 19.2 µM) | 7.28 (≈ 18.1 µM) | > 12.1 | 11 (≈ 27.5 µM) | > 12.1 | 0 | 100 | 50 |
| Cn1ccnc1N1CCN(CC(=O)Nc2ccccc2C(F)(F)F)CC1 | > 11 | > 11 | > 11 | > 11 | 0.357 (≈ 0.972 µM) | 0 | 0 | 0 |
| Cc1ccnc(Nc2ccc(NCCNC(=O)c3ccc(F)cc3Cl)nn2)c1 | > 12 | 5.9 (≈ 14.7 µM) | > 12 | 4.09 (≈ 10.2 µM) | > 12 | 0 | 100 | 25 |
| O=C(Nc1nc(-c2ccc3c(c2)OCCO3)cs1)C1CCN(S(=O)(=O)c2ccc(Cl)cc2)CC1 | 2.74 (≈ 5.28 µM) | 8.56 (≈ 16.5 µM) | 0.697 (≈ 1.34 µM) | 0.586 (≈ 1.13 µM) | > 15.6 | 0 | 50 | 0 |
| COc1cccc(C(=O)N(CCCn2ccnc2)c2nc3c(C)c(C)ccc3s2)c1OC | 3.15 (≈ 6.99 µM) | 1.28 (≈ 2.85 µM) | 0.648 (≈ 1.44 µM) | 1.34 (≈ 2.97 µM) | 4.73 (≈ 10.5 µM) | 0 | 100 | 0 |

From ChEMBL document CHEMBL2093137, “WHO-TDR NTD Screening”
